Measured values from different studies.

c1ccc(C2CCN(c3nc(-c4cnn5c4CCCC5)nc4ccccc34)C2)nc1 (stereo not shown) gave a Papp of 36.7 ×10⁻⁶ cm/s (PAMPA; 10 µM, 3 h, pH 7.4).
With CCOC(=O)[C@@]12C[C@@H]1[C@@H](n1ccc3c(NC)nc(C#Cc4ccc(Cl)s4)nc31)[C@H](O)[C@@H]2O the AUC(0-t) was 34 ng·h/mL (male Sprague-Dawley rat, plasma; oral, 1 mg/kg).
With CC1(C)CC[C@]2(C)CC[C@]3(C)[C@H]4CC=C5[C@@H](CC[C@H](O)C5(C)C)[C@]4(C)CC[C@@]3(C)[C@@H]2C1 the IC50 was 66.5 µM (HCT-116; cell growth or viability, WST-1).
COC(=O)c1c(C)ncn1CC(c1c[nH]c2ccc(C)cc12)c1c[nH]c2ccc(C)cc12 has a CC50 of > 20 µM (DH82; cell growth or viability, MTS; 24 h).
For CC(C)Nc1ccnc(Nc2cccc(-c3cc[nH]n3)c2)n1, the Papp was 1740 ×10⁻⁶ cm/s (PAMPA; 50 nM, 30 min).
Cn1ccnc1CNc1nc(-c2ccccn2)nc2ccccc12 has a Papp of 27 ×10⁻⁶ cm/s (PAMPA; 10 µM, 3 h, pH 7.4).
With CC(=O)O[C@@H]1c2c(ccc3ccc(=O)oc23)OC(C)(C)[C@@H]1OC(=O)C1(C)OC1C (stereo partly shown) the IC50 was 49.9 µM (HCT-116; cell growth or viability, WST-1).
CCCCCCCCCCCCCCCCOP(=O)([O-])OCC[N+](C)(C)C gave a CC50 of > 20 µM (DH82; cell growth or viability, MTS; 24 h).
With CONc1ccnc(Nc2cccc(-c3cccnc3)c2)n1 the Papp was 1300 ×10⁻⁶ cm/s (PAMPA; 50 nM, 30 min).
For c1ccc(-c2nc(N3CCCC3c3ccccn3)c3ccccc3n2)nc1 (stereo not shown), the Papp was 21.4 ×10⁻⁶ cm/s (PAMPA; 10 µM, 3 h, pH 7.4).
